Assay results taken from ChEMBL document CHEMBL1137658, “Effect of caspofungin on metabolite profiles of Aspergillus species determined by nuclear magnetic resonance spectroscopy” (2007).
≈ marks a conversion by molar mass, not a printed value.

Assays:
[1] = tested on: Aspergillus niger; assay: Antifungal activity against Aspergillus niger isolate 05-290-2479 after 48 hrs by broth microdilution method; format: functional; conditions: isolate 05-290-2479, 48 h
In short: (§1)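 Modified CLSI M38-A broth microdilution in RPMI 1640 with l-glutamine, 2% glucose (not 0.2%), MOPS pH 7. Serial drug dilutions 0.03125 to 16 μg/ml in microtiter plates stored at −70°C up to 3 weeks. Run in duplicate. MIC = lowest concentration completely inhibiting visible growth.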

[2] = tested on: Aspergillus fumigatus; assay: microbe, parasite or virus in culture; conditions: ATCC 204305, 48 h
[3] = tested on: Aspergillus flavus; assay: Antifungal activity against Aspergillus flavus ATCC 204304 after 48 hrs by broth microdilution method; format: functional; conditions: ATCC 204304, 48 h; in short: as §1
[4] = tested on: Aspergillus terreus; assay: Antifungal activity against Aspergillus terreus isolate 04-188-2548 after 48 hrs by broth microdilution method; format: functional; conditions: isolate 04-188-2548, 48 h
[5] = tested on: Aspergillus fumigatus; assay: Inhibition of metabolite production in Aspergillus fumigatus ATCC 204305 assessed as lowest drug concentration required to inhibit 50% fungal metabolite production after 72 hrs in presence of 2 % glucose by NMR spectroscopy; format: functional
In short: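 Caspofungin dilutions with A. fumigatus ATCC 204305 in RPMI 1640-2% glucose-MOPS, incubated 72 h. ¹H NMR of medium. MEP = lowest concentration giving ≥50% fall in malate, glycine betaine or fumarate peak areas.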

[6] = tested on: Aspergillus fumigatus; assay: Inhibition of metabolite production in Aspergillus fumigatus ATCC 204305 assessed as lowest drug concentration required to inhibit 50% glycine betain, fumarate, malate production after 48 hrs in presence of 2 % glucose by NMR spectroscopy; format: functional
In short: (§2)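 Cultures grown in RPMI 1640-2% glucose-MOPS with drug series, 48 h. Culture media analysed by 600-MHz ¹H NMR. MEP taken from stack plots and peak integrals of resolved resonances, as lowest drug concentration suppressing nutrient use or metabolite production by ≥50%. Alternative MEP: lowest concentration raising fumarate >50%.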

[7] = tested on: Aspergillus niger; assay: Inhibition of metabolite production in Aspergillus niger isolate 05-290-2479 assessed as lowest drug concentration required to inhibit 50% citrate production after 48 hrs in presence of 2 % glucose by NMR spectroscopy; format: functional; in short: as §2
[8] = tested on: Aspergillus nidulans; assay: Antifungal activity against Aspergillus nidulans isolate 05-326-1785 after 72 hrs by broth microdilution method; format: functional; conditions: isolate 05-326-1785, 72 h; in short: as §1
[9] = tested on: Aspergillus nidulans; assay: Inhibition of metabolite production in Aspergillus nidulans isolate 00-202661 assessed as lowest drug concentration required to inhibit 50% fumarate production after 72 hrs in presence of 2 % glucose by NMR spectroscopy; format: functional
In short: (§3)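 A. nidulans grows slowly, so spectra were recorded after 72 h incubation in RPMI 1640-2% glucose-MOPS with drug dilutions. 600-MHz ¹H NMR of culture medium. Fumarate peak integrals plotted against drug concentration. MEP = lowest concentration with ≥50% fall in fumarate.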

[10] = tested on: Aspergillus flavus; assay: Inhibition of metabolite production in isolate Aspergillus flavus 05-314-1100 assessed as lowest drug concentration required to inhibit 50% fumarate, malate production after 48 hrs in presence of 2 % glucose by NMR spectroscopy; format: functional, isolate  05-314-1100; in short: as §2
[11] = tested on: Aspergillus terreus; assay: Antifungal activity against Aspergillus terreus isolate 06-059-2428 after 48 hrs by broth microdilution method; format: functional; conditions: isolate 06-059-2428, 48 h; in short: as §1
[12] = tested on: Aspergillus fumigatus; assay: microbe, parasite or virus in culture; conditions: ATCC 204305, 72 h
[13] = tested on: Aspergillus fumigatus; assay: Inhibition of metabolite production in Aspergillus fumigatus isolate 06-067-1639 assessed as lowest drug concentration required to inhibit 50% glycine betaine, fumarate, malate production after 48 hrs in presence of 2 % glucose by NMR spectroscopy; format: functional; in short: as §2
[14] = tested on: Aspergillus flavus; assay: Increase in metabolite production in Aspergillus flavus isolate 05-314-1100 assessed as lowest drug concentration required to increase >50% fumarate production after 48 hrs in presence of 2 % glucose by NMR spectroscopy; format: functional; in short: as §2
[15] = tested on: Aspergillus flavus; assay: Antifungal activity against Aspergillus flavus isolate 05-314-1100 after 48 hrs by broth microdilution method; format: functional; conditions: isolate 05-314-1100, 48 h
[16] = tested on: Aspergillus niger; assay: Inhibition of metabolite production in Aspergillus niger isolate 05-112-3701 assessed as lowest drug concentration required to inhibit 50% citrate production after 48 hrs in presence of 2 % glucose by NMR spectroscopy; format: functional; in short: as §2
[17] = tested on: Aspergillus terreus; assay: Inhibition of metabolite production in Aspergillus terreus isolate 06-059-2428 assessed as lowest drug concentration required to inhibit 50% ethanol production after 48 hrs in presence of 2 % glucose by NMR spectroscopy; format: functional; in short: as §2
[18] = tested on: Aspergillus flavus; assay: Inhibition of metabolite production in Aspergillus flavus ATCC 204304 assessed as lowest drug concentration required to inhibit 50% fumarate, malate production after 48 hrs in presence of 2 % glucose by NMR spectroscopy; format: functional; in short: as §2
[19] = tested on: Aspergillus nidulans; assay: Inhibition of metabolite production in Aspergillus nidulans isolate 05-326-1785 assessed as lowest drug concentration required to inhibit 50% fumarate production after 72 hrs in presence of 2 % glucose by NMR spectroscopy; format: functional; in short: as §3
[20] = tested on: Aspergillus terreus; assay: Inhibition of metabolite production in Aspergillus terreus isolate 04-188-2548 assessed as lowest drug concentration required to inhibit 50% ethanol, fumarate, malate production after 48 hrs in presence of 2 % glucose by NMR spectroscopy; format: functional; in short: as §2
[21] = tested on: Aspergillus niger; assay: Antifungal activity against Aspergillus niger isolate 05-112-3701 after 48 hrs by broth microdilution method; format: functional; conditions: isolate 05-112-3701, 48 h
In short: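 CLSI M38-A broth microdilution, modified to use RPMI 1640 with 2% glucose (instead of 0.2%), 0.3 g/liter l-glutamine and 0.165 M MOPS at pH 7. Drug twofold dilutions 0.03125–16 μg/ml. Run in duplicate. MIC is the lowest concentration with no visible growth. For the lipopeptide, MEC is read at 48 h as the lowest concentration giving aberrant hyphae under an inverted microscope.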

[22] = tested on: Aspergillus nidulans; assay: Antifungal activity against Aspergillus nidulans isolate 00-202661 after 72 hrs by broth microdilution method; format: functional; conditions: isolate 00-202661, 72 h; in short: as §1
[23] = tested on: Aspergillus fumigatus; assay: microbe, parasite or virus in culture; conditions: isolate 06-067-1639, 48 h

SMILES: C[C@@H]1[C@H](O)[C@@H](C)/C=C/C=C/C=C/C=C/C=C/C=C/C=C/[C@H](O[C@@H]2O[C@H](C)[C@@H](O)[C@H](N)[C@@H]2O)C[C@@H]2O[C@](O)(C[C@@H](O)C[C@@H](O)[C@H](O)CC[C@@H](O)C[C@@H](O)CC(=O)O[C@H]1C)C[C@H](O)[C@H]2C(=O)O [AMPHOTERICIN B]
- MIC [1]: 0.25 µg/mL (≈ 0.271 µM)
- MIC [2]: 1 µg/mL (≈ 1.08 µM)
- MIC [3]: 8 µg/mL (≈ 8.66 µM)
- MIC [4]: 2 µg/mL (≈ 2.16 µM)
- Activity [5]: 1 µg/mL
- Activity [6]: 0.25 µg/mL
- Activity [7]: 0.125 µg/mL
- MIC [8]: 0.5 µg/mL (≈ 0.541 µM)
- Activity [9]: 0.25 µg/mL
- Activity [10]: 2 µg/mL
- MIC [11]: 1 µg/mL (≈ 1.08 µM)
- MIC [12]: 1 µg/mL (≈ 1.08 µM)
- Activity [13]: 0.5 µg/mL
- Activity [14]: 0.06 µg/mL
- MIC [15]: 4 µg/mL (≈ 4.33 µM)
- Activity [16]: 0.25 µg/mL
- Activity [17]: 0.06 µg/mL
- Activity [18]: 2 µg/mL
- Activity [19]: 0.5 µg/mL
- Activity [20]: 2 µg/mL
- MIC [21]: 0.5 µg/mL (≈ 0.541 µM)
- MIC [22]: 1 µg/mL (≈ 1.08 µM)
- MIC [23]: 1 µg/mL (≈ 1.08 µM)
